According to article PMC4245983 (Biochemistry, 2014):
Entries after “also recorded” stand apart in the source; their conditions may differ. One block for each molecule: values may come before it.

What was measured:
[1] = system: HscA; assay: ATPase activity as a function of ATP concentration; assay type: biochemical, Escherichia coli; details: for Vmax from Michaelis-Menten fit: 2–1000 μM ATP, 1 μM HscA, HMKD pH 7.3, 25 °C, n = 3; for apparent ATP binding affinity, comparison of HscA386 and HscA395: from Km comparison
In short: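 NBD constructs (stop codons at residue 387 or 396; DEAE then Superdex 75 purification) were used at 1 μM in HMKD (50 mM HEPES pH 7.3, 150 mM KCl, 10 mM MgCl2, 1 mM DTT), 25 °C. ATP was 2, 4, 10, 40, 100 and 1000 μM. Pi release was monitored continuously by EnzChek coupled assay at 360 nm against a Pi standard curve. Means of three replicates were fit by nonlinear Michaelis–Menten regression for Km and Vmax.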

[2] = Solubility of linker peptide; assay type: physicochemical; details: TED buffer pH 7.5 without DMSO, upper limit concentration of 3 mM
[3] = system: HscA386; assay: Steady-state ATPase assay of HscA386; assay type: biochemical, Escherichia coli; details: for effect on ATPase activity of HscA386 by linker peptide: 5–500 μM linker peptide, 1 μM HscA386, HMKD with 10% DMSO; for effect on ATPase activity of HscA386: 50:1 molar ratio (50 μM HscB or IscU), 25 °C, n = 3
[4] = system: HscA386; assay: 2D 1H-15N TROSY-HSQC linker peptide binding to HscA386; design: species or system Escherichia coli; details: 0.2 mM [U-15N]HscA386, 3 mM linker peptide (15-fold molar excess), TED buffer, 900 MHz
[5] = system: HscA389; assay: Steady-state ATPase assay of HscA389 with HscB or IscU; assay type: biochemical, Escherichia coli; details: 50:1 molar ratio (50 μM HscB or IscU), 25 °C, n = 3
In short: (§1)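 HscB or IscU (50-fold molar excess, 50 μM) was added to 1 μM HscA variant (full-length WT or NBD construct). Reactions used HMKD buffer pH 7.3 with 1 mM ATP at 25 °C. Phosphate release was monitored continuously by EnzChek coupled assay at 360 nm, calibrated with a Pi standard curve. Three or more replicates.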

[6] = system: WT HscA; assay: Steady-state ATPase assay of WT HscA with HscB or IscU; assay type: biochemical, Escherichia coli; details: for effect on ATPase activity of WT HscA: 50-fold molar excess of HscB or IscU, 25 °C, n = 3
In short: as §1

[7] = system: HscA395; assay: Steady-state ATPase assay of HscA395 with HscB or IscU; assay type: biochemical, Escherichia coli; details: 50:1 molar ratio (50 μM HscB or IscU), 25 °C, n = 3
In short: as §1

[8] = system: HscA; assay: Steady-state ATPase assay of HscA variants; assay type: biochemical, Escherichia coli; details: for fold increase in ATPase activity vs HscA386 / fold increase in ATPase activity vs WT HscA: 1 μM HscA, 1 mM ATP, HMKD pH 7.3, 25 °C; for fold increase in ATPase activity vs HscA386: relative to HscA386; for fold increase in ATPase activity vs WT HscA: relative to WT HscA
In short: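 Steady-state hydrolysis at 25 °C in HMKD (50 mM HEPES pH 7.3, 150 mM KCl, 10 mM MgCl2, 1 mM DTT) with 1 μM HscA variant and 1 mM ATP. Pi release was followed continuously by EnzChek enzyme-coupled assay at 360 nm and converted via a Pi standard curve to min–1. Three or more replicates. Linker peptide was dissolved in HMKD with 10% DMSO and added at 5–500 μM final.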

[9] = Differential scanning fluorimetry; assay type: physicochemical; details: relative to HscA386
In short: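 2 μM protein in 5 mM HEPES pH 7.3, 10 mM MgCl2, 10 mM KCl with 10 μM SYPRO orange, in triplicate. Heated 15–99 °C in a real-time PCR instrument; excitation 492 nm, emission 610 nm. Tm was taken where the first derivative of fluorescence reached its minimum.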

[10] = system: IscU; details: cited from earlier work
[11] = system: WT HscA; details: J-domain interactions; cited from earlier work
[12] = system: HscA386(T212V); assay: 2D 1H-15N TROSY-HSQC nucleotide binding to HscA386; design: species or system Escherichia coli; details: TED buffer lacking Mg2+, pH 7.5, 10 mM ATP
In short: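 0.3 mM [U-15N]-labelled NBD construct (expressed in Rosetta Blue DE3 in M9 medium with 1 g/L 15NH4Cl, 0.4 mM IPTG, 4 h). Solvent was TED buffer with 7% D2O and 0.02% sodium azide. 2D 1H–15N TROSY-HSQC spectra were taken without nucleotide and with 10 mM ATP at 25 °C, 800 MHz, and compared.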

Molecule: HscA386: isolated nucleotide-binding domain (NBD) of HscA
- Vmax from Michaelis-Menten fit [1]: 0.039 ± 0.001 min^–1
- apparent ATP binding affinity, comparison of HscA386 and HscA395 [1]: equivalent; also recorded: identical within experimental error

Molecule: LLLDVIPLS [linker peptide]
- solubility of linker peptide in TED buffer [2]: partially dissolved
- effect on ATPase activity of HscA386 by linker peptide [3]: A concentration dependence was observed
- effect on ATPase activity of HscA386 by linker peptide ([3]; listed as synthetic peptide): stimulated its ATPase activity
- binding of linker peptide to HscA386 (chemical shift perturbation) [4]: widespread chemical shift perturbations, including distinct broadening of some signals; also recorded: relatively weaker binding interactions; also recorded: weakly binding
- binding of linker peptide to HscA386 (chemical shift perturbation) ([4]; listed as synthetic peptide): widespread NMR chemical shift perturbations indicative of a binding interaction

Molecule: IscU: scaffold protein, substrate of HscA
- effect on ATPase activity of HscA389 [5]: no effect on the ATPase activities of any of the NBD variants; also recorded: not affected
- effect on ATPase activity of HscA386 [3]: no effect on the ATPase activities of any of the NBD variants; also recorded: not affected
- effect on ATPase activity of WT HscA [6]: enhanced
- effect on ATPase activity of HscA395 [7]: no effect on the ATPase activities of any of the NBD variants; also recorded: not affected

Molecule: HscA389: NBD of HscA containing a short (three-amino acid) linker peptide, LLL motif
- fold increase in ATPase activity vs HscA386 [8]: 7 fold
- fold increase in ATPase activity vs WT HscA [8]: 9 fold

- fold faster ATP hydrolysis than HscA386 in the presence of linker peptide ([8]; relative to HscA386 + 500 μM linker peptide): 3 fold
Molecule: HscA395: NBD of HscA containing the full-length (nine-amino acid) linker peptide
- Vmax from Michaelis-Menten fit [1]: 0.446 ± 0.016 min^–1
- apparent ATP binding affinity, comparison of HscA386 and HscA395 [1]: equivalent; also recorded: identical within experimental error
- fold increase in ATPase activity vs HscA386 [8]: 13 fold
- fold increase in ATPase activity vs WT HscA [8]: 17 fold
- basal thermostability vs HscA386 [9]: higher than those of HscA386; also recorded: increases basal thermostability in comparison to that of HscA386

Molecule: HscB: Hsp40-type cochaperone of HscA
- effect on ATPase activity of HscA389 [5]: not affected; also recorded: did not elicit any stimulation of ATPase activity
- effect on ATPase activity of HscA386 [3]: not affected; also recorded: did not elicit any stimulation of ATPase activity; also recorded: neither the isolated NBD (HscA386) nor the NBD with a full interdomain liker (HscA395) was receptive to ATPase stimulation
- preferential binding to conformational state of IscU [10]: binds preferentially to the S-state
- fold increase in ATPase activity of WT HscA ([6]; 1 μM WT HscA with 50 μM HscB): 8 factor
- effect on ATPase activity of WT HscA [6]: enhanced
- HscB-mediated activation of full-length HscA ATPase activity [11]: sensitive to HscB-mediated activation of ATPase activity
- effect on ATPase activity of HscA395 [7]: not affected; also recorded: did not elicit any stimulation of ATPase activity; also recorded: neither the isolated NBD (HscA386) nor the NBD with a full interdomain liker (HscA395) was receptive to ATPase stimulation

Molecule: Nc1ncnc2c1ncn2[C@@H]1O[C@H](COP(=O)(O)OP(=O)(O)OP(=O)(O)O)[C@@H](O)[C@H]1O [ATP]
- ATP binding in the absence of Mg2+ (TROSY-HSQC) [12]: nearly superimposable
